Bioassay records as filed in PubChem.
Rin1 Abl inh: inhibitors of human Rin1-Abl protein interaction. TR-FRET Rin1/Abl binding, biochemical. inhibition, % at 7.35 µM. 360,000 compounds, 0.4% hits. AID 588664; in the data active = inhibition above about 5%, passing the limit was not always enough
Tb MetRS inh: Trypanosoma brucei MetRS inhibition. purified T. brucei MetRS, ATP depletion, Kinase-Glo luminescence. inhibition, % at 11.9 µM. 360,000 compounds, 0.4% hits. AID 624268;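 active = inhibition above a per-plate cutoff of the control wells' mean inhibition plus 3 SD, cut at about 5.5% in these data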;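 also: 0% = DMSO wells median and 100% = median of wells with control inhibitor compound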
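Dosing: 11.9 µM compound single dose, 0.9% DMSO; Assay system: purified T. brucei MetRS enzyme; Measured by: Kinase-Glo luciferase luminescence reporting remaining unconsumed ATP; Schedule: 15 min plus 2 h at 25 °C.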
Cardio protect: modulators protecting cardiomyocytes from myocardial damage; protection from H2O2 cell death, % at 20 µM; H9c2 cardiomyocytes, H2O2 injury protection, ATPLite, 2 h; 360,000 compounds, 0.63% hits;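 active = compounds giving at least 50% protection of heart cells from peroxide-induced death in the single-dose screen, raw or plate-pattern-corrected value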;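 also: 0% = DMSO wells with peroxide and 100% = DMSO wells without peroxide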
PKA-R1A act: PKA-R1A complex activation; AID 504707; activation, % at 11.4 µM; 340,000 compounds, 0.083% hits; PKA-R1A dissociation, Cy5-IP20 fluorescence polarization; scaled: DMSO 0%, 113 µM cGMP 100%;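 active = percent activation above the mean of all tested compounds plus 3 SD, cut at about 19% in these data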;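 also: higher means more PKAc released from R1A so a rise in polarization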
PKA-R2B activ: PKA-R2B complex activation; activation, % at 11.4 µM; 340,000 compounds, 0.079% hits; P22694+P31323; PKA-R2B holoenzyme dissociation, Cy5-IP20 fluorescence polarization; R2B truncated from residue 108, S112A mutant; 0% DMSO only, 100% 113 µM cGMP;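 active = activation above a cutoff set at the mean over all compounds plus 3 SD, cut at about 18% in these data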;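 also: higher means more holoenzyme dissociation and a rise in polarization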
Target sequence (P31323 whole entry, looked up, other chains not shown, the tested form may be a part): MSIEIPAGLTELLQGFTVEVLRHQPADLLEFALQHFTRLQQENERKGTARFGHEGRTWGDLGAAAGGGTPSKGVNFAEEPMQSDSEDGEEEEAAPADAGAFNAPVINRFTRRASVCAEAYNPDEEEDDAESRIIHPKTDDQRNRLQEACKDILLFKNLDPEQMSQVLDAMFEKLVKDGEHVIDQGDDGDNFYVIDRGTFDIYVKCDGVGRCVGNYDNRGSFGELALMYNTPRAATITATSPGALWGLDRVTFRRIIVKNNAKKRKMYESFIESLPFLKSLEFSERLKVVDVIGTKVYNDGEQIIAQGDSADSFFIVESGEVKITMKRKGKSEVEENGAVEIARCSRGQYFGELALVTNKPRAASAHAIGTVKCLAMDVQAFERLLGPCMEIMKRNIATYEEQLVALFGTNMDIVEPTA
Rin1-Abl confirm: Rin1-Abl interaction inhibition confirmation | shares compounds with Rin1 Abl inh | TR-FRET Rin1-Abl binding, purified proteins | inhibition, % at 7.35 µM | 1,300 compounds, 49% hits | AID 602124
GFP quench: quenches GFP fluorescence, counter-screen for Rin1-Abl inhibitors; shares compounds with Rin1 Abl inh; inhibition, % at 6.75 µM; AID 602125; 1,300 compounds, 8.5% hits; inhibitors/quenchers counterscreen;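 also: ABL1-eGFP fusion protein alone without its partner RIN1-SBP; 0% = protein with vehicle and 100% = wells lacking protein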
GFP quench DR: quenches GFP in dose response, Rin1-Abl counter-screen. shares compounds with Rin1 Abl inh. GFP fluorescence interference/quenching counterscreen. IC50, µM. 230 tested, under 10 active. AID 602182; call rule not given here;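 also: ABL1-eGFP fusion protein alone without its RIN1 binding partner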
Active calls of the source: *; nt = no result given. In the library only some 1.5% were active in any assay of this set; here they are far more common. Rule as the data show it, unless noted: active = inhibition above about 6.5%; inactive = the rest.

SMILES	Rin1 Abl inh	Tb MetRS inh	Cardio protect	PKA-R1A act	PKA-R2B activ	Rin1-Abl confirm	GFP quench	others
Cc1ccc(Cl)cc1S(=O)(=O)N1CCC(C(=O)NC2CCN(Cc3ccccc3)CC2)CC1	15*	0	-3	8	1	-2	1
COc1ccc(NC(=S)N2CCN(C/C=C/c3ccccc3)CC2)cc1	9.3*	-1	-12	3	-8	-1	-1
COc1ccc(C[C@H]2CN3C(=NC[C@@H]3Cc3ccc(O)cc3)N2C[C@H](C)NC(=O)c2ccc(C)c(Br)c2)cc1	9.4*	0	-9	-6	-9	1	0
CC(C)=NOCC(=O)Nn1c(COc2c(C)cccc2C)nc2ccccc2c1=O	1	-1	10	-2	-9	nt	nt
CCc1nc2nc(C)c(NS(=O)(=O)c3ccc(CC(C)C)cc3)c(=O)n2[nH]1	8.2*	0	1	0	-2	2	1
COc1ccc(C2C3=C(CC(C)(C)CC3=O)Oc3ncn(CCCn4ccnc4)c(=N)c32)cc1 (stereo unspecified)	4.5*	0	25	-3	-3	10*	0
O=C1N(c2cccc(Cl)c2)C(c2ccccc2)N2CCCN12 (stereo unspecified)	17*	1	3	-7	-3	24*	-1	GFP quench DR=>68
CC1CC(C)CN(S(=O)(=O)N2CCC(C(=O)NCCc3ccccc3)CC2)C1 (stereo unspecified)	1	1	-3	-11	3	nt	nt
CC1=C(O)C(=O)C(C2=C(O)C(=O)C(C)=C(O)C2=O)=C(O)C1=O	46*	1	3	-8	-5	37*	28*
O=C(COc1ccc(F)cc1)NCC1(N2CCOCC2)CCCCC1	11*	0	-2	-3	13	0	0
COc1ccc(S(N)(=O)=O)cc1C(=O)N(C)CC(=O)Nc1ccc(N2CCOCC2)cc1	1	0	-4	-3	-2	nt	nt
CCCOc1ccc(/C=N/NC(=O)CSc2ccccn2)cc1OC	16*	-1	-1	-6	7	22*	0	GFP quench DR=>68
O=C(COC(=O)CCSc1ccc(Cl)cc1)NCc1ccccc1	0	0	-7	-5	0	nt	nt
O=C(Nc1ccn(C2CCC(CO)O2)c(=O)n1)c1ccccc1 (stereo unspecified)	65*	-1	-2	nt	nt	56*	0
CCc1nc(NCCC(C)C)c2nnn(Cc3ccccc3)c2n1	1	0	-12	8	-16	nt	nt
CCNC(=O)NC(=O)C(C)OC(=O)CCCc1nc2ccccc2s1 (stereo unspecified)	1	0	6	-1	-8	nt	nt
Cc1ccc(C(=O)n2nc(C#N)c(C#N)c2N)cc1	0	0	2	5	9	nt	nt
Cc1nn(-c2ccccc2)c(C)c1C(=O)OCC(=O)N(C)c1ccccc1	9.0*	0	1	-6	-3	2	-1
COc1cc(/C=N/NC(=O)c2cccnc2)ccc1OC(=O)c1ccco1	0	-1	3	6	-21	nt	nt
CC(C)(C)n1ncc2c(=O)n(Cc3cccc(Cl)c3)cnc21	7.6*	0	-6	-3	-10	-1	-1
Oc1ccc(-c2cn3c(n2)SCC3)cc1O	26*	1	14	-4	-1	20*	15*
NS(=O)(=O)c1ccc(N=Nc2c[nH]c(=O)c(O)c2)cc1	18*	2	-2	1	-8	14*	24*
CC1=C/C(=C(/c2ccc(O)c(C)c2)c2ccccc2S(=O)(=O)O)C=CC1=O	-6	0	0	-11	0	nt	nt
CCN(C(=O)Cc1ccc(NC2=NC3CS(=O)(=O)CC3S2)cc1)c1ccccc1 (stereo unspecified)	15*	0	-3	-1	-11	11*	-1
CC[C@@H](C)CN1C(=O)N[C@@H](c2ccccc2)C(C(C)=O)=C1C	3	0	9	10	-7	nt	nt
SMILES	Rin1 Abl inh	Tb MetRS inh	Cardio protect	PKA-R1A act	PKA-R2B activ	Rin1-Abl confirm	GFP quench	others
O=C(Nc1ccccc1F)C1CCCN1S(=O)(=O)c1ccc(Cl)cc1 (stereo unspecified)	-2	0	-1	6	4	nt	nt
O=C(CCc1ccccc1)NNC(=O)COc1ccc(Br)cc1	0	0	4	9	1	nt	nt
COc1ccc(CNC(=O)CCSCc2cccc(Cl)c2)c(OC)c1	5.2*	-1	5	-7	11	-1	2
C=C1c2cccc(O)c2C(=O)C2C(=O)[C@]3(O)C(=O)C(C(N)=O)C(=O)[C@@H](N(C)C)[C@@H]3[C@@H](O)[C@H]12 (stereo partly specified)	33*	1	-3	5	5	4	3
CC(C)(C)NC(=O)c1cccc(NC(=O)c2ccco2)c1	1	-1	-5	-19	-1	nt	nt
CCN(CC)CCNC(=O)c1ccc(NC(=O)C2CCN(c3ncnc4sc(C)c(C)c34)CC2)cc1	10*	0	12	-13	-17	0	0
COc1cccc(C(=O)Oc2ccc(/C=N/NC(=O)c3ccncc3)cc2OC)c1	0	-1	18	0	1	nt	nt
CC(C)Cn1c(=O)c2ccccc2n2c(CCC(=O)NCC3CCCO3)nnc12 (stereo unspecified)	2	0	5	3	-8	nt	nt
CCC(c1nc2ccccc2c(=O)n1CCCn1ccnc1)N1C(=O)c2ccccc2C1=O (stereo unspecified)	15*	0	5	-6	-4	21*	1	GFP quench DR=>67
COc1ccc(CN(CCC(c2ccc(F)cc2)C2CCOC(C)(C)C2)C(=O)c2ccco2)cc1 (stereo unspecified)	5.5*	-1	49	-13	-1	18*	0
COc1ccc(C(C)=O)cc1CSc1nc2ccccc2c(=O)n1-c1ccccc1	0	0	4	2	-4	nt	nt
Cc1ccc(C(=O)Nc2ccc(O)cc2C(=O)O)cc1	11*	0	-9	-1	2	13*	0
COc1ccc(CN2CCC(CO)(Cc3cccc(C(F)(F)F)c3)CC2)cc1Cn1cccn1	0	0	-8	1	-7	nt	nt
